Screening data: PubChem, several laboratories
Shown are actives, neighbours in structure and some others; about 7.4% of the full set was active somewhere.
S1P1 ag pot – S1P1 agonists and agonism potentiators, primary screen, cell-based, primary and confirmation screens, CRE-bla reporter; Sphingosine 1-phosphate receptor 1 (Homo sapiens), P21453; activation, % at 9.5 µM; 56,000 tested, 0.57% active; S1P1 CRE-bla cells, forskolin, beta-lactamase FRET, potentiator mode; S1P1 agonist co-added at EC20, 2 nM; 100% = saturating reference agonist, 0% = basal;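 active = activation above a cutoff set at the mean activation of all tested compounds plus 3 SD, cut at about 54% in these data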;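 also: forskolin at 4 µM as EC80 and the EC20 agonist is SEW2871; 100% = SEW2871 at its EC100 plus forskolin at EC80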
S1P3 ag – human S1P3 receptor agonists, primary screen, cell-based, primary and confirmation, NFAT-BLA reporter; S1P3 NFAT-BLA reporter cells, agonism, FRET ratio; relative to 1 µM S1P, basal subtracted; Sphingosine 1-phosphate receptor 3 (Homo sapiens), Q99500; activation, % at 4.5 µM; 60,000 tested, 0.1% active;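 active = activation above the screen-wide mean plus 3 SD, cut at about 4.5% in these data, passing the limit was not always enough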
Target sequence (Q99500 whole entry, looked up): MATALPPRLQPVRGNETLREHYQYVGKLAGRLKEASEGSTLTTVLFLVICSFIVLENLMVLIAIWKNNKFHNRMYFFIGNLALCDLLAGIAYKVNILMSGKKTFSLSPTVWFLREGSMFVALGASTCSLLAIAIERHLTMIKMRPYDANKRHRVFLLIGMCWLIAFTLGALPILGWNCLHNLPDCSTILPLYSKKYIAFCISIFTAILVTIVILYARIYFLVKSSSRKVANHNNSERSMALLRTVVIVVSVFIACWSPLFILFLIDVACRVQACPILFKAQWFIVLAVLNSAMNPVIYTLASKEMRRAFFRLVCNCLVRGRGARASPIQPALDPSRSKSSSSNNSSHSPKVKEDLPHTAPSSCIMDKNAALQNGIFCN
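Assay system: CHO cells stably expressing human S1P3, Gα16 and NFAT-β-lactamase reporter. Timing: overnight plating, 4 h compound 37 °C, 2 h substrate RT. Signal: β-lactamase FRET emission ratio 460/535 nm. Measure: percent activation versus median 1 µM S1P response, basal-subtracted, per plate. Repeats: primary screen single test, confirmation screen in triplicate.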
M1 antag – antagonists of rat M1 muscarinic receptor | AID 628, 2007 | 64,000 tested, 3.4% active | CHO-M1 cells, Fluo-4 calcium, ACh EC80 antagonist mode; hits give low values | B-score at 10 µM;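 active = calcium fluorescence response, raw or row-and-column corrected B-score, differing from the plate sample mean either way at a set confidence level, mostly lower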
M1 ag – M1 muscarinic receptor agonists, primary screen, CHO-M1 cells, Fluo-4 calcium, agonist mode; Fluo-4 calcium fluorescence; hits give high values; Muscarinic acetylcholine receptor M1; 64,000 tested, 3% active; B-score at 10 µM; AID 626, 2007;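 active = fluorescence rise, raw or as B-score row- and column-corrected plate score, outside the 99.7% band of its plate's samples, either direction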
JNK3 blocker – JNK3 kinase activity inhibitors, primary screen, biochemical, human, purified enzyme; Mitogen-activated protein kinase 10 (Homo sapiens), P53779; HTS; inhibition, % at 8 µM; 60,000 tested, 0.61% active; in the data active = inhibition above about 17%;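 also: 0% = DMSO and 100% = reference inhibitor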
Jurkat viability – cytotoxicity toward Jurkat T cells, primary screen, cytotoxicity control, cell-based, Jurkat E6.1, 60K MLSMR library | Jurkat E6.1 viability, ATP luminescence, 48 h | inhibition, % at 4 µM | 56,000 tested, 1.2% active;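 active = inhibition above the mean inhibition of all tested compounds plus 3 SD, cut at about 28% in these data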
M1 agonist conf – rat M1 muscarinic receptor agonists, confirmation, CHO-M1 cells, Fluo-4 calcium, duplicate retest; fluorescence change (max-min) at 10 µM; 1,700 tested, 19% active; Fluo-4 calcium fluorescence, agonist mode; actives lie on both sides; shares compounds with M1 ag;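 active = fluorescence change differs from the solvent-only DMSO control mean at a set confidence level in both duplicate runs; inconclusive = differs from solvent-only control mean in just one of two runs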;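 also: an EC20 dose of acetylcholine follows compound addition during the same imaging run; raw fluorescence intensity difference in instrument units with no normalization to controls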
M4 agonist ctr – agonist activity at rat M4 receptor, confirmation, counter-screen for M1 allosteric modulator project, cell-based, agonist mode. AID 1741, 2009. fluorescence change (max-min) at 10 µM. CHO M4/Gqi5 cells, Fluo-4 calcium fluorescence; actives lie on both sides. 1,700 tested, 9% active. shares compounds with M1 ag;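 active = fluorescence change differing from the plate's solvent-only control wells at 99.7% confidence in both duplicates, whether higher or lower; inconclusive = differs from solvent controls in only one of two duplicates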
The depositor's hits bear a star; ? = inconclusive; / = not tested or not shown.

SMILES	S1P1 ag pot	S1P3 ag	M1 antag	M1 ag	JNK3 blocker	Jurkat viability	M1 agonist conf	M4 agonist ctr
OCCn1c(SC2CCCCC2)nc2ccccc21	/	0	-1.4	-1.9	0	2	/	/
COc1ccc(-c2ccc(-c3noc(-c4ccccc4)n3)c(OC)n2)cc1	-6	-1	-0.02	-2.9*	6	2	8.5	-5.6
Cc1ccc(NC(=O)c2cc(-c3ccco3)on2)cc1C	72*	-1	0.88	1.3	3	4	/	/
Cc1cc(C(=O)CSc2n[nH]c(N)n2)c(C)n1-c1cccc(F)c1	8	-2	-0.029	0.25	-8	16	/	/
C=CCOc1nc2c(c(=O)n(C)c(=O)n2C)n1Cc1c(Cl)cccc1Cl	10	-4	0.22	-0.023	13	/	/	/
CCCS(=O)(=O)c1nc(S(=O)(=O)c2ccc(C)cc2)c(NCCCN2CCOCC2)s1	9	0	0.017	2.5*	1	1	-14	?
COc1ccc(S(=O)(=O)N2Cc3ccccc3CC2C(=O)Nc2ccc(O)cc2)cc1OC (stereo not drawn)	-16	1	-0.67	4*	5	-2	-4	-24
COCC(=O)NC(c1ccccc1)c1ccccc1	-3	-1	-0.34	13*	-7	7	-11	-37
N#Cc1nc(-c2ccccc2F)oc1NC1CCCCC1	0	0	-0.0082	0.47	0	2	/	/
O=c1c(-c2nc3ccccc3o2)c2oc3ccccc3n2c2ccccc12	-73	0	-4.7*	12*	5	7	?	-70
N#C/C(C(N)=O)=c1/ccc2c(c1)N1C3=C(CCCC3)CC3CCCCC31N=2 (stereo not drawn)	-37	0	-1.2	5.2*	4	7	-22	-37
CCCn1c(=O)c2ccccc2n2c(SCN3C(=O)c4ccccc4C3=O)nnc12	-18	-1	0.053	1.7	10	6	/	/
COc1cc(C(=O)N2CCN(Cc3ccccc3C(F)(F)F)CC2)cc(OC)c1OC	-7	1	1.2	-0.46	7	-5	/	/
COc1ccc(OC)c2[nH]c(=O)c(CCNC(=O)c3ccc(Br)o3)cc12	-16	0	-0.17	0.18	-4	-6	/	/
CC1=C(C#N)C(=O)OC(C)(C)C1	-2	-5	-1.2	15*	9	/	39	33
Cn1c(C(=O)Nc2ccc3c(c2)OCCO3)cc2c(=O)n(C)c3ccccc3c21	-72	-1	-0.19	4.6*	-2	-5	3.7	-11
CCCCSc1nc2c(c(=O)[nH]c(=O)n2C)n1CCc1ccccc1	-21	0	-0.035	-0.0089	2	2	/	/
Cc1cc(=O)[nH]c2n[nH]c(-c3ccccc3)c12	-4	-1	0.014	-0.61	-1	6	/	/
Cc1cc(C)nc(/N=c2/ssnc2Cl)c1	-22	-2	0.03	6.3*	-7	4	-7.9	?
COC(=O)CNc1c(-c2ccccn2)nc2ccc(Br)cn12	/	/	0.5	5.1*	/	/	27	-32
Cc1ccc(C(=O)CSc2nnc(COc3cc(C)cc(C)c3)o2)cc1	17	-1	-0.22	-0.025	0	-6	/	/
COc1cccc(C2CC(c3ccccc3OC)n3nc(N)nc3N2)c1 (stereo not drawn)	-15	0	0.2	-0.51	7	0	/	/
CN1C(=O)c2cccc(NCCCN3C(=O)c4ccccc4C3=O)c2C1=O	10	0	1.1	4.8*	2	-4	8.1	16
Cc1occc1-c1nnc(SCC(=O)Nc2ccccc2)n1C(C)c1ccccc1 (stereo not drawn)	5	-1	-0.42	0.96	0	-1	/	/
CSc1cccc(NS(=O)(=O)c2cccs2)c1	-12	-1	0.95	2.8*	-13	3	-28*	-57
SMILES	S1P1 ag pot	S1P3 ag	M1 antag	M1 ag	JNK3 blocker	Jurkat viability	M1 agonist conf	M4 agonist ctr
COc1ccc(OC)c(CN2CCN(C(=O)c3cccs3)CC2)c1	-23	1	-0.4	15*	6	-8	-19	?
C=CCn1c(=O)/c(=C/c2cc(OC)c(OC)c(OC)c2)s/c1=C(/C#N)c1nc2ccccc2n1C	/	/	-0.84	77*	/	/	?	118
Cc1cccc2cc3c(N)c(C(=O)N4CCOCC4)sc3nc12	3	0	-0.37	7*	-8	76*	?	31
COc1ccc(/C(O)=C2/C(=O)C(=O)N(CCCN(C)C)C2c2cccnc2)cc1 (stereo not drawn)	-3	0	0.043	0.23	1	-3	/	/
Cc1cccc(NC(=O)c2cc(NC(=O)c3ccco3)ccc2Cl)n1	23	-1	-0.88	2.5*	8	6	0.72	-8
N#C/C(=C/c1ccc(N2CCCCCC2)o1)c1ccc(F)cc1	129	-2	0.87	31*	2	99*	-2.8	?
CCN=C(NCC)SC1CC(=O)N(c2ccccc2)C1=O (stereo not drawn)	-3	-2	-2.1	10*	1	1	-11	-28
Cc1ccccc1CS(=O)(=O)c1nnc([C@H](CC(C)C)NC(=O)OC(C)(C)C)o1	59	0	0.26	1.8	0	19	/	/
Cc1ccccc1C(=O)Nc1cccc(NC(=O)Cn2cnc3c(=O)n(C)c(=O)n(C)c32)c1	2	-1	0.0049	-0.29	4	-4	/	/
Cc1ccc(S(=O)(=O)Cc2ccc(C(=O)N3CCCCCC3)o2)cc1	-1	-1	-0.66	-1.2	6	2	/	/
CCn1cc(C(=O)NCc2ccccn2)c(=O)c2cc(S(=O)(=O)N3CCCCC3)ccc21	8	0	1.2	11*	0	12	73*	17
C/C(O)=c1/ccc2cccc3nc(C)nc1c23	-24	1	-0.86	114*	-10	-3	896*	814*
C[N+](C)(C)C/C=C1/COCO1	-24	0	-13*	49*	-4	4	437*	178*
c1ccc(-n2c(-c3ccncc3)nnc2-c2cccs2)cc1	-11	-1	0.4	9.2*	2	2	?	?
